pIC50: −log10 of the molar value.
Experiments:
Plasmodium falciparum [1] = assay: Antiplasmodial activity against chloroquine-sensitive Plasmodium falciparum 3D7 by [3H]-hypoxanthine incorporation assay; assay type: functional, organism-based; settings: Plasmodium falciparum, 3D7
How it was run: (§1)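 Blood-stage P. falciparum 3D7 and FCR-3 were tested by a modified [3H]-hypoxanthine incorporation assay. Chloroquine was the reference in all runs.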

Plasmodium falciparum [2] = assay: Antiplasmodial activity against multidrug-resistant Plasmodium falciparum FCR-3 by [3H]-hypoxanthine incorporation assay; assay type: functional, organism-based, FCR-3/Gambia; settings: Plasmodium falciparum, FCR-3/Gambia; how it was run: as §1
[3] = Cytotoxicity against human HepG2A16 cells by MTT assay; assay type: cell-based; settings: HepG2A16 cells
How it was run: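 MTT viability assay on HepG2-A16 cells, giving CC50 values.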

[4] = Selectivity index, ratio of CC50 for human HepG2A16 cells by MTT assay to IC50 for multidrug-resistant Plasmodium falciparum FCR-3; assay type: toxicity; settings: HepG2A16 cells, read-out: Ratio CC50/IC50
How it was run: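 HepG2-A16 human hepatoma cells were tested by MTT viability assay to give CC50. Blood-stage activity was measured against the multidrug-resistant P. falciparum FCR-3 strain by [3H]-hypoxanthine incorporation to give IC50. SI = CC50 HepG2 / FCR-3 IC50.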

[5] = Genotoxicity in Salmonella typhimurium TA1535 harboring pSK1002 assessed as survival at 0.031 mg/ml in absence of Sprague-Dawley rat liver S9 fraction after by SOS/umu assay relative to control; assay type: toxicity, organism-based; settings: salmonella enterica subsp. enterica serovar typhimurium, read-out: Survival
[6] = Genotoxicity in Salmonella typhimurium TA1535 harboring pSK1002 assessed as umu gene induction at 0.001 mg/ml in absence of Sprague-Dawley rat liver S9 fraction after by SOS/umu assay relative to control; assay type: toxicity, organism-based; settings: salmonella enterica subsp. enterica serovar typhimurium, read-out: FC
[7] = Genotoxicity in Salmonella typhimurium TA1535 harboring pSK1002 assessed as survival at 0.002 mg/ml in absence of Sprague-Dawley rat liver S9 fraction after by SOS/umu assay relative to control; assay type: toxicity, organism-based; settings: salmonella enterica subsp. enterica serovar typhimurium, read-out: Survival
[8] = Genotoxicity in Salmonella typhimurium TA1535 harboring pSK1002 assessed as survival at 0.004 mg/ml in presence of Sprague-Dawley rat liver S9 fraction after by SOS/umu assay relative to control; assay type: toxicity, organism-based; settings: salmonella enterica subsp. enterica serovar typhimurium, read-out: Survival
[9] = Genotoxicity in Salmonella typhimurium TA1535 harboring pSK1002 assessed as umu gene induction at 0.002 mg/ml in presence of Sprague-Dawley rat liver S9 fraction after by SOS/umu assay relative to control; assay type: toxicity, organism-based; settings: salmonella enterica subsp. enterica serovar typhimurium, read-out: FC
[10] = Genotoxicity in Salmonella typhimurium TA1535 harboring pSK1002 assessed as survival at 0.008 mg/ml in absence of Sprague-Dawley rat liver S9 fraction after by SOS/umu assay relative to control; assay type: toxicity, organism-based; settings: salmonella enterica subsp. enterica serovar typhimurium, read-out: Survival
[11] = Genotoxicity in Salmonella typhimurium TA1535 harboring pSK1002 assessed as umu gene induction at 0.004 mg/ml in absence of Sprague-Dawley rat liver S9 fraction after by SOS/umu assay relative to control; assay type: toxicity, organism-based; settings: salmonella enterica subsp. enterica serovar typhimurium, read-out: FC
[12] = Genotoxicity in Salmonella typhimurium TA1535 harboring pSK1002 assessed as umu gene induction at 0.031 mg/ml in presence of Sprague-Dawley rat liver S9 fraction after by SOS/umu assay relative to control; assay type: toxicity, organism-based; settings: salmonella enterica subsp. enterica serovar typhimurium, read-out: FC
[13] = Genotoxicity in Salmonella typhimurium TA1535 harboring pSK1002 assessed as umu gene induction at 0.008 mg/ml in presence of Sprague-Dawley rat liver S9 fraction after by SOS/umu assay relative to control; assay type: toxicity, organism-based; settings: salmonella enterica subsp. enterica serovar typhimurium, read-out: FC
[14] = Genotoxicity in Salmonella typhimurium TA1535 harboring pSK1002 assessed as survival at 0.001 mg/ml in presence of Sprague-Dawley rat liver S9 fraction after by SOS/umu assay relative to control; assay type: toxicity, organism-based; settings: salmonella enterica subsp. enterica serovar typhimurium, read-out: Survival
[15] = Genotoxicity in Salmonella typhimurium TA1535 harboring pSK1002 assessed as umu gene induction at 0.001 mg/ml in presence of Sprague-Dawley rat liver S9 fraction after by SOS/umu assay relative to control; assay type: toxicity, organism-based; settings: salmonella enterica subsp. enterica serovar typhimurium, read-out: FC
[16] = Genotoxicity in Salmonella typhimurium TA1535 harboring pSK1002 assessed as umu gene induction at 0.004 mg/ml in presence of Sprague-Dawley rat liver S9 fraction after by SOS/umu assay relative to control; assay type: toxicity, organism-based; settings: salmonella enterica subsp. enterica serovar typhimurium, read-out: FC
[17] = Genotoxicity in Salmonella typhimurium TA1535 harboring pSK1002 assessed as survival at 0.031 mg/ml in presence of Sprague-Dawley rat liver S9 fraction after by SOS/umu assay relative to control; assay type: toxicity, organism-based; settings: salmonella enterica subsp. enterica serovar typhimurium, read-out: Survival
[18] = Genotoxicity in Salmonella typhimurium TA1535 harboring pSK1002 assessed as survival at 0.008 mg/ml in presence of Sprague-Dawley rat liver S9 fraction after by SOS/umu assay relative to control; assay type: toxicity, organism-based; settings: salmonella enterica subsp. enterica serovar typhimurium, read-out: Survival
[19] = Genotoxicity in Salmonella typhimurium TA1535 harboring pSK1002 assessed as umu gene induction at 0.008 mg/ml in absence of Sprague-Dawley rat liver S9 fraction after by SOS/umu assay relative to control; assay type: toxicity, organism-based; settings: salmonella enterica subsp. enterica serovar typhimurium, read-out: FC
[20] = Genotoxicity in Salmonella typhimurium TA1535 harboring pSK1002 assessed as survival at 0.002 mg/ml in presence of Sprague-Dawley rat liver S9 fraction after by SOS/umu assay relative to control; assay type: toxicity, organism-based; settings: salmonella enterica subsp. enterica serovar typhimurium, read-out: Survival
[21] = Genotoxicity in Salmonella typhimurium TA1535 harboring pSK1002 assessed as survival at 0.016 mg/ml in absence of Sprague-Dawley rat liver S9 fraction after by SOS/umu assay relative to control; assay type: toxicity, organism-based; settings: salmonella enterica subsp. enterica serovar typhimurium, read-out: Survival
[22] = Genotoxicity in Salmonella typhimurium TA1535 harboring pSK1002 assessed as survival at 0.016 mg/ml in presence of Sprague-Dawley rat liver S9 fraction after by SOS/umu assay relative to control; assay type: toxicity, organism-based; settings: salmonella enterica subsp. enterica serovar typhimurium, read-out: Survival
[23] = Genotoxicity in Salmonella typhimurium TA1535 harboring pSK1002 assessed as umu gene induction at 0.031 mg/ml in absence of Sprague-Dawley rat liver S9 fraction after by SOS/umu assay relative to control; assay type: toxicity, organism-based; settings: salmonella enterica subsp. enterica serovar typhimurium, read-out: FC
[24] = Genotoxicity in Salmonella typhimurium TA1535 harboring pSK1002 assessed as umu gene induction at 0.016 mg/ml in presence of Sprague-Dawley rat liver S9 fraction after by SOS/umu assay relative to control; assay type: toxicity, organism-based; settings: salmonella enterica subsp. enterica serovar typhimurium, read-out: FC
[25] = Genotoxicity in Salmonella typhimurium TA1535 harboring pSK1002 assessed as survival at 0.001 mg/ml in absence of Sprague-Dawley rat liver S9 fraction after by SOS/umu assay relative to control; assay type: toxicity, organism-based; settings: salmonella enterica subsp. enterica serovar typhimurium, read-out: Survival
[26] = Genotoxicity in Salmonella typhimurium TA1535 harboring pSK1002 assessed as umu gene induction at 0.002 mg/ml in absence of Sprague-Dawley rat liver S9 fraction after by SOS/umu assay relative to control; assay type: toxicity, organism-based; settings: salmonella enterica subsp. enterica serovar typhimurium, read-out: FC
[27] = Genotoxicity in Salmonella typhimurium TA1535 harboring pSK1002 assessed as survival at 0.004 mg/ml in absence of Sprague-Dawley rat liver S9 fraction after by SOS/umu assay relative to control; assay type: toxicity, organism-based; settings: salmonella enterica subsp. enterica serovar typhimurium, read-out: Survival
[28] = Genotoxicity in Salmonella typhimurium TA1535 harboring pSK1002 assessed as umu gene induction at 0.016 mg/ml in absence of Sprague-Dawley rat liver S9 fraction after by SOS/umu assay relative to control; assay type: toxicity, organism-based; settings: salmonella enterica subsp. enterica serovar typhimurium, read-out: FC

COc1ccccc1N1CCN(CCC(O)c2ccc(-c3ccccc3)cc2)CC1 (stereo unspecified)
pIC50 (Plasmodium falciparum [1]): 5.14
pIC50 (Plasmodium falciparum [2]): 5.56
CC50 [3]: 24.4 µM
selectivity ratio [4]: 9

COc1ccc(C(O)CCN2CCN(c3ccccc3OC)CC2)cc1 (stereo unspecified)
pIC50 (Plasmodium falciparum [1]): 4.98
pIC50 (Plasmodium falciparum [2]): 5.10
CC50 [3]: 371 µM
selectivity ratio [4]: 46

O=[N+]([O-])c1ccc(N2CCC(NCCC(O)c3ccc(F)c(Cl)c3)CC2)c(C(F)(F)F)c1 (stereo unspecified)
pIC50 (Plasmodium falciparum [1]): 6.15
pIC50 (Plasmodium falciparum [2]): 6.29
CC50 [3]: 4.61 µM
selectivity ratio [4]: 9

COc1ccccc1N1CCN(CCC(O)c2ccccc2)CC1 (stereo unspecified)
pIC50 (Plasmodium falciparum [1]): 4.86
pIC50 (Plasmodium falciparum [2]): 4.81
CC50 [3]: > 612 µM
selectivity ratio [4]: > 39

OC(CCN1CC=C(c2ccc(F)cc2)CC1)c1ccc(Br)cc1 (stereo unspecified)
pIC50 (Plasmodium falciparum [1]): 5.27
pIC50 (Plasmodium falciparum [2]): 5.57
CC50 [3]: 109 µM
selectivity ratio [4]: 41

O=[N+]([O-])c1ccc(N2CCC(NCCC(O)c3ccccc3)CC2)c(C(F)(F)F)c1 (stereo unspecified)
pIC50 (Plasmodium falciparum [1]): 5.35
pIC50 (Plasmodium falciparum [2]): 5.74
CC50 [3]: 27.6 µM
selectivity ratio [4]: 15

N#Cc1ccc(C(O)CCNC2CCN(c3ccc([N+](=O)[O-])cc3C(F)(F)F)CC2)cc1 (stereo unspecified)
pIC50 (Plasmodium falciparum [1]): 5.37
pIC50 (Plasmodium falciparum [2]): 5.69
CC50 [3]: 23 µM
selectivity ratio [4]: 11

O=[N+]([O-])c1cc(C(F)(F)F)ccc1N1CCN(CCC(O)c2ccc(F)c3ccccc23)CC1 (stereo unspecified)
pIC50 (Plasmodium falciparum [2]): 5.30

O=[N+]([O-])c1ccc(N2CCC(NCCC(O)c3ccc(F)c(F)c3)CC2)c(C(F)(F)F)c1 (stereo unspecified)
pIC50 (Plasmodium falciparum [1]): 6.17
pIC50 (Plasmodium falciparum [2]): 6.28
CC50 [3]: 13.3 µM
selectivity ratio [4]: 25

COc1ccccc1N1CCN(CCC(O)c2ccc3ccccc3c2)CC1 (stereo unspecified)
pIC50 (Plasmodium falciparum [1]): 5.39
pIC50 (Plasmodium falciparum [2]): 5.58
CC50 [3]: 95 µM
selectivity ratio [4]: 36

OC(CCN1CC=C(c2ccc(F)cc2)CC1)c1ccc(F)c(Cl)c1 (stereo unspecified)
pIC50 (Plasmodium falciparum [1]): 5.64
pIC50 (Plasmodium falciparum [2]): 5.15
CC50 [3]: 54.1 µM
selectivity ratio [4]: 8

COc1ccc(C(O)CCN2CC=C(c3ccc(F)cc3)CC2)c(OC)c1 (stereo unspecified)
pIC50 (Plasmodium falciparum [1]): 4.62
pIC50 (Plasmodium falciparum [2]): 5.02
CC50 [3]: 91.4 µM
selectivity ratio [4]: 10

OC(CCN1CCN(c2ccc(C(F)(F)F)cc2)CC1)c1ccc(F)c2ccccc12 (stereo unspecified)
pIC50 (Plasmodium falciparum [2]): 6.03

O=[N+]([O-])c1ccc(N2CCN(CCC(O)c3ccc(F)c4ccccc34)CC2)c(C(F)(F)F)c1 (stereo unspecified)
pIC50 (Plasmodium falciparum [2]): 6.30

OC(CCN1CC=C(c2ccc(F)cc2)CC1)c1ccccc1 (stereo unspecified)
pIC50 (Plasmodium falciparum [1]): 4.97
pIC50 (Plasmodium falciparum [2]): 5.04
CC50 [3]: 121 µM
selectivity ratio [4]: 13

COC(=O)c1ccc(C(O)CCN2CC=C(c3ccc(F)cc3)CC2)cc1 (stereo unspecified)
viability at 0.031 mg/ml [5]: 94.4%
pIC50 (Plasmodium falciparum [1]): 4.98
fold induction at 0.001 mg/ml [6]: 0.7
viability at 0.002 mg/ml [7]: 109%
viability at 0.004 mg/ml [8]: 101%
pIC50 (Plasmodium falciparum [2]): 5.95
fold induction at 0.002 mg/ml [9]: 1
viability at 0.008 mg/ml [10]: 97.5%
fold induction at 0.004 mg/ml [11]: 0.8
fold induction at 0.031 mg/ml [12]: 0.7
fold induction at 0.008 mg/ml [13]: 1
viability at 0.001 mg/ml [14]: 110%
fold induction at 0.001 mg/ml [15]: 0.8
fold induction at 0.004 mg/ml [16]: 0.9
viability at 0.031 mg/ml [17]: 138%
viability at 0.008 mg/ml [18]: 104%
fold induction at 0.008 mg/ml [19]: 0.9
viability at 0.002 mg/ml [20]: 103%
viability at 0.016 mg/ml [21]: 89.4%
viability at 0.016 mg/ml [22]: 103%
fold induction at 0.031 mg/ml [23]: 0.9
fold induction at 0.016 mg/ml [24]: 1
CC50 [3]: 509 µM
viability at 0.001 mg/ml [25]: 124%
fold induction at 0.002 mg/ml [26]: 0.9
viability at 0.004 mg/ml [27]: 99.4%
fold induction at 0.016 mg/ml [28]: 1
selectivity ratio [4]: 451

OC(CCN1CC=C(c2ccc(F)cc2)CC1)c1ccc(Cl)cc1 (stereo unspecified)
pIC50 (Plasmodium falciparum [1]): 5.45
pIC50 (Plasmodium falciparum [2]): 5.64
CC50 [3]: 110 µM
selectivity ratio [4]: 48

OC(CCN1CC=C(c2ccc(F)cc2)CC1)c1ccc(F)c(F)c1 (stereo unspecified)
pIC50 (Plasmodium falciparum [1]): 5.55
pIC50 (Plasmodium falciparum [2]): 5.70
CC50 [3]: 97 µM
selectivity ratio [4]: 48

COc1ccc(C(O)CCN2CC=C(c3ccc(F)cc3)CC2)cc1 (stereo unspecified)
pIC50 (Plasmodium falciparum [1]): 4.74
pIC50 (Plasmodium falciparum [2]): 4.94
CC50 [3]: 152 µM
selectivity ratio [4]: 13

Reference: ChEMBL document CHEMBL4152256, “Structure-activity relationship of new antimalarial 1-aryl-3-susbtituted propanol derivatives: Synthesis, preliminary toxicity profiling, parasite life cycle stage studies, target exploration, and targeted delivery” (Eur J Med Chem, 2018)
